Assay results taken from ChEMBL document CHEMBL2346608, “New annelated thieno[2,3-e][1,2,3]triazolo[1,5-a]pyrimidines, with potent anticancer activity, designed through VLAK protocol” (2013).

Tests used:
Format in all cases: functional
NCI-H226 = test: Antiproliferative activity against human NCI-H226 cells after 48 hrs by sulforhodamine B assay; conditions: NCI-H226, 48 h
Method in brief: (§1)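 Cells grown in RPMI 1640 with 5% FBS and 2 mM L-glutamine, plated at 5000–40,000 cells/well and preincubated 24 h at 37 °C, 5% CO2. Five drug concentrations (10-fold or ½-log dilutions from DMSO stocks) applied for 48 h. TCA-fixed (final 10% adherent, 16% suspension), SRB-stained, A515 read. Growth versus time-zero and control wells gave GI50, TGI, LC50.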

KM12 = test: Antiproliferative activity against human KM12 cells after 48 hrs by sulforhodamine B assay; conditions: KM12, 48 h; method in brief: as §1
[1] = Antiproliferative activity against human Hs 578T cells after 48 hrs by sulforhodamine B assay; method in brief: as §1
NCI-H460 = test: Antiproliferative activity against human NCI-H460 cells after 48 hrs by sulforhodamine B assay; conditions: NCI-H460, 48 h; method in brief: as §1
UO-31 = test: Antiproliferative activity against human UO31 cells after 48 hrs by sulforhodamine B assay; conditions: UO-31, 48 h
Method in brief: (§2)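 Cells in RPMI 1640 with 5% FBS and 2 mM L-glutamine were seeded at 5000–40,000/well according to doubling time and preincubated 24 h at 37 °C in 5% CO2. Time-zero plates were TCA-fixed when drug was added. Five 10-fold or ½-log dilutions from DMSO stocks were added for 48 h. After SRB staining, A515 was read and GI50 derived from [(Ti−Tz)/(C−Tz)]×100 = 50.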

CAKI-1 = test: Antiproliferative activity against human CAKI-1 cells after 48 hrs by sulforhodamine B assay; conditions: CAKI-1, 48 h; method in brief: as §1
RPMI-8226 = test: Antiproliferative activity against human RPMI8226 cells after 48 hrs by sulforhodamine B assay; conditions: RPMI-8226, 48 h, read-out: pLC50 (the source's name) (converted); method in brief: as §1
SF-268 = test: Antiproliferative activity against human SF268 cells after 48 hrs by sulforhodamine B assay; conditions: SF-268, 48 h; method in brief: as §1
HT-29 = test: Antiproliferative activity against human HT-29 cells after 48 hrs by sulforhodamine B assay; conditions: HT-29, 48 h; method in brief: as §1
OVCAR-8 = test: Antiproliferative activity against human OVCAR8 cells after 48 hrs by sulforhodamine B assay; conditions: OVCAR-8, 48 h; method in brief: as §1
UACC-257 = test: Antiproliferative activity against human UACC257 cells after 48 hrs by sulforhodamine B assay; conditions: UACC-257, 48 h; method in brief: as §2
A549 = test: Antiproliferative activity against human A549 cells after 48 hrs by sulforhodamine B assay; conditions: A549, 48 h; method in brief: as §1
TK-10 = test: Antiproliferative activity against human TK10 cells after 48 hrs by sulforhodamine B assay; conditions: TK-10, 48 h; method in brief: as §2
CCRF-CEM = test: Antiproliferative activity against human CCRF-CEM cells after 48 hrs by sulforhodamine B assay; method in brief: as §1
RXF 393 = test: Antiproliferative activity against human RXF393 cells after 48 hrs by sulforhodamine B assay; conditions: RXF 393, 48 h; method in brief: as §1
SK-MEL-28 = test: Antiproliferative activity against human SK-MEL-28 cells after 48 hrs by sulforhodamine B assay; conditions: SK-MEL-28, 48 h; method in brief: as §1
HOP-62 = test: Antiproliferative activity against human HOP62 cells after 48 hrs by sulforhodamine B assay; conditions: HOP-62, 48 h; method in brief: as §1
HCT-15 = test: Antiproliferative activity against human HCT15 cells after 48 hrs by sulforhodamine B assay; conditions: HCT-15, 48 h; method in brief: as §1
SK-MEL-5 = test: Antiproliferative activity against human SK-MEL-5 cells after 48 hrs by sulforhodamine B assay; conditions: SK-MEL-5, 48 h; method in brief: as §1
[2] = Antiproliferative activity against human HCC2998 cells after 48 hrs by sulforhodamine B assay; conditions: HCC 2998, 48 h; method in brief: as §1
SNB-75 = test: Antiproliferative activity against human SNB75 cells after 48 hrs by sulforhodamine B assay; conditions: SNB-75, 48 h; method in brief: as §2
Malme-3M = test: Antiproliferative activity against human MALME-3M cells after 48 hrs by sulforhodamine B assay; method in brief: as §1
OVCAR-4 = test: Antiproliferative activity against human OVCAR4 cells after 48 hrs by sulforhodamine B assay; conditions: OVCAR-4, 48 h; method in brief: as §1
HOP-92 = test: Antiproliferative activity against human HOP92 cells after 48 hrs by sulforhodamine B assay; conditions: HOP-92, 48 h; method in brief: as §1
786-0 = test: Antiproliferative activity against human 786-0 cells after 48 hrs by sulforhodamine B assay; conditions: 786-0, 48 h; method in brief: as §1
NCI-H522 = test: Antiproliferative activity against human NCI-H522 cells after 48 hrs by sulforhodamine B assay; conditions: NCI-H522, 48 h; method in brief: as §1
MCF7 = test: Antiproliferative activity against human MCF7 cells after 48 hrs by sulforhodamine B assay; conditions: MCF7, 48 h; method in brief: as §1
M14 = test: Antiproliferative activity against human M14 cells after 48 hrs by sulforhodamine B assay; conditions: M14, 48 h; method in brief: as §1
NCI-H23 = test: Antiproliferative activity against human NCI-H23 cells after 48 hrs by sulforhodamine B assay; conditions: NCI-H23, 48 h; method in brief: as §1
[3] = read-out: pLC50 (the source's name) (converted)

O=C(CCCn1c(=O)c2sc3ccccc3c2n2nnc(-c3ccccc3)c12)NCCc1c[nH]cn1
GI50 (NCI-H226): 18.6 µM | LC50 (NCI-H226): 75.9 µM | TGI (NCI-H226; read-out: pTGI (converted)): 38 µM | GI50 (KM12): 1.15 µM | TGI (KM12; read-out: pTGI (converted)): 2.82 µM | GI50 [1]: 1.74 µM | TGI ([1]; read-out: pTGI (converted)): 4.07 µM | GI50 (NCI-H460): 1.86 µM | LC50 (NCI-H460): 7.76 µM | TGI (NCI-H460; read-out: pTGI (converted)): 3.8 µM | GI50 (UO-31): 1.91 µM | TGI (UO-31; read-out: pTGI (converted)): 3.72 µM | GI50 (CAKI-1): 0.182 µM | CC50 (CAKI-1; [3]): 4.47 µM | TGI (CAKI-1; read-out: pTGI (converted)): 1.7 µM | CC50 (RPMI-8226): > 100 µM | GI50 (SF-268): 1.78 µM | LC50 (SF-268): 7.76 µM | TGI (SF-268; read-out: pTGI (converted)): 3.72 µM | GI50 (HT-29): 1.35 µM | LC50 (HT-29): 7.41 µM | TGI (HT-29; read-out: pTGI (converted)): 3.16 µM | GI50 (OVCAR-8): 0.324 µM | LC50 (OVCAR-8): > 100 µM | TGI (OVCAR-8; read-out: pTGI (converted)): 2.82 µM | GI50 (UACC-257): 2.04 µM | LC50 (UACC-257): > 100 µM | TGI (UACC-257; read-out: pTGI (converted)): 4.57 µM | GI50 (A549): 2.09 µM | TGI (A549; read-out: pTGI (converted)): 4.57 µM | GI50 (TK-10): 2.14 µM | TGI (TK-10; read-out: pTGI (converted)): 3.98 µM | LC50 (CCRF-CEM): > 100 µM | TGI (CCRF-CEM; read-out: pTGI (converted)): > 100 µM | GI50 (RXF 393): 2.51 µM | LC50 (RXF 393): > 100 µM | TGI (RXF 393; read-out: pTGI (converted)): 5.01 µM | GI50 (SK-MEL-28): 1.74 µM | LC50 (SK-MEL-28): 5.89 µM | TGI (SK-MEL-28; read-out: pTGI (converted)): 3.24 µM | GI50 (HOP-62): 2.29 µM | LC50 (HOP-62): > 100 µM | TGI (HOP-62; read-out: pTGI (converted)): 5.25 µM | GI50 (HCT-15): 1.26 µM | LC50 (HCT-15): 5.01 µM | TGI (HCT-15; read-out: pTGI (converted)): 2.51 µM | GI50 (SK-MEL-5): 1.91 µM | LC50 (SK-MEL-5): 8.91 µM | TGI (SK-MEL-5; read-out: pTGI (converted)): 4.07 µM | GI50 [2]: 1.78 µM | LC50 [2]: 9.77 µM | TGI ([2]; read-out: pTGI (converted)): 4.17 µM | GI50 (SNB-75): 1.86 µM | LC50 (concentration killing 50% of starting cells) (SNB-75): 8.71 µM | TGI (SNB-75; read-out: pTGI (converted)): 4.07 µM | GI50 (Malme-3M): 2.51 µM | LC50 (Malme-3M): > 100 µM | TGI (Malme-3M; read-out: pTGI (converted)): 5.5 µM | GI50 (OVCAR-4): 1.74 µM | TGI (OVCAR-4; read-out: pTGI (converted)): 3.8 µM | GI50 (HOP-92): 1.86 µM | CC50 (HOP-92; [3]): > 100 µM | GI50 (786-0): 1.58 µM | TGI (786-0; read-out: pTGI (converted)): 3.55 µM | GI50 (NCI-H522): 1.05 µM | LC50 (NCI-H522): 81.3 µM | TGI (NCI-H522; read-out: pTGI (converted)): 11.7 µM | GI50 (MCF7): 1.45 µM | LC50 (MCF7): 6.46 µM | TGI (MCF7; read-out: pTGI (converted)): 3.09 µM | GI50 (M14): 1.7 µM | TGI (M14; read-out: pTGI (converted)): 3.8 µM | GI50 (NCI-H23): 2.95 µM | LC50 (NCI-H23): > 100 µM | TGI (NCI-H23; read-out: pTGI (converted)): 11.7 µM
